Laboratory results reported in ChEMBL document CHEMBL4152210, “Design, synthesis, anti-lung cancer activity, and chemosensitization of tumor-selective MCACs based on ROS-mediated JNK pathway activation and NF-κB pathway inhibition” (Eur J Med Chem, 2018).
The source made the active and inactive calls. The calls are words filed in the database; no cut-off is given here.

How the values were obtained:
A549 [1] = test: Anticlonogenic activity against human A549 cells assessed as inhibition of clonogenic growth at 0.5 uM incubated for 2 days followed by replacement of growth media and measured after 8 days by crystal violet staining-based assay relative to control; type: functional
How it was run: (§1)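 A549 seeded at 1000 cells per well in 6-well plates, exposed to drug alone or combined with cisplatin or 5-Fu over a concentration series. Drug-containing medium replaced after 2 days. After a further 8 days, fixed with 1% methanol/1% formaldehyde and stained with 0.5% crystal violet. Percent inhibition at each concentration calculated relative to control.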

A549 [2] = test: Chemosensitization activity in human A549 cells assessed as inhibition of clonogenic growth at 1 uM in presence of 0.74 uM cisplatin incubated for 2 days followed by replacement of growth media and measured after 8 days by crystal violet staining-based assay relative to control; type: functional; how it was run: as §1
A549 [3] = test: Induction of apoptosis in human A549 cells at 10 uM preincubated with NAC for 1 hr followed by compound addition and measured after 24 hrs by Annexin V-FITC/propidium iodide staining based flow cytometric analysis; type: functional, cell-based
How it was run: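 A549 treated 24 h at 1, 5 or 10 µM, with BMS345541 20 µM as control. Inhibitor arms pretreated 1 h with NAC (5 mM) or SP600125 (10 µM) before 10 µM. Cells harvested with EDTA-free trypsin, stained with FITC Annexin V and PI for 15 min at room temperature in the dark, analysed by flow cytometry.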

A549 [4] = test: Chemosensitization activity in human A549 cells assessed as inhibition of clonogenic growth at 0.25 uM in presence of 3 uM cisplatin incubated for 2 days followed by replacement of growth media and measured after 8 days by crystal violet staining-based assay relative to control; type: functional; how it was run: as §1
NCI-H1975 = test: Cytotoxicity against human NCI-H1975 cells assessed as reduction in cell viability after 72 hrs by MTT assay; type: functional, cell-based; details: NCI-H1975, 72 h
How it was run: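 Cells in RPMI 1640 with 10% heat-inactivated FBS and penicillin/streptomycin at 37 °C, 5% CO2. Seeded at 4000 per well, adhered overnight, then exposed to graded compound concentrations in triplicate wells for 72 h. MTT (5 mg/mL stock) added for 4 h, dissolved in DMSO, A490 read. IC50 is the concentration reducing viability by 50% versus untreated control.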

A549 [5] = test: Anticlonogenic activity against human A549 cells assessed as inhibition of clonogenic growth at 0.25 uM incubated for 2 days followed by replacement of growth media and measured after 8 days by crystal violet staining-based assay relative to control; type: functional; how it was run: as §1
A549 [6] = test: Anticlonogenic activity against human A549 cells assessed as inhibition of clonogenic growth at 1 uM incubated for 2 days followed by replacement of growth media and measured after 8 days by crystal violet staining-based assay relative to control; type: functional; how it was run: as §1

With `COc1cc(/C=C2\CN(C)C/C(=C\c3cc(OC)c(OC)c(OC)c3)C2=O)cc(OC)c1OC` as the molecule, how does the inhibition at 0.5 µM (A549 [1]) read?
The inhibition at 0.5 µM was 18%.

And the “inhibition (INH)” value (A549 [2])?
Its value is 97%.

What about the Activity (A549 [3]) of the same molecule?
The Activity was “inactive”.

What about the “inhibition (INH)” value (A549 [4]) of the same molecule?
The value was 57%.

And the IC50 (NCI-H1975)?
The IC50 was 1000 nM.

And the inhibition at 0.25 µM (A549 [5])?
The inhibition at 0.25 µM was 2 to 11%.

And the inhibition at 1 µM (A549 [6])?
Its inhibition at 1 µM is 44%.
